Data published in ChEMBL document CHEMBL1147759, “Substituted indanylacetic acids as PPAR-alpha-gamma activators” (Bioorg Med Chem Lett, 2006).

Tested on: not listed separately
Experiment: AUC in male db/db mice administered at 3 mg/kg, po
Type: ADME, organism-based
Design: dose 3 mg/kg, route oral
Conditions: mouse, plasma
With `CC[C@H](C(=O)O)[C@@H]1CCc2cc(OCCc3nc(-c4ccc(C)cc4)oc3C)ccc21` the AUC was 11600 ng·h/mL.

Molecular target: T1, Peroxisome proliferator-activated receptor alpha (Homo sapiens, UniProt Q07869)
T1 sequence (Q07869 whole entry): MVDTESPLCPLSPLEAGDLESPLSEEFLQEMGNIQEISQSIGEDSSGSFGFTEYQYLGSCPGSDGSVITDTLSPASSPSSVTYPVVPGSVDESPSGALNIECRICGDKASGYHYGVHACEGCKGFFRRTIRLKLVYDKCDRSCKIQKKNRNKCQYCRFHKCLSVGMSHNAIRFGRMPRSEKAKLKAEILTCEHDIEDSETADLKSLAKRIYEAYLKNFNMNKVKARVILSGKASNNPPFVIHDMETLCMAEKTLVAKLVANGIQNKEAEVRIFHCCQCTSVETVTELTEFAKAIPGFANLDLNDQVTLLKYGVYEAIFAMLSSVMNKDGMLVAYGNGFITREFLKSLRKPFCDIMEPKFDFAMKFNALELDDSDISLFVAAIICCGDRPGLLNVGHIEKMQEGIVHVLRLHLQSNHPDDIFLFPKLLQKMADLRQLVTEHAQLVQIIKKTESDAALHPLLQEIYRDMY
Experiment: Activity against PPAR alpha in human by FRET assay
Conditions: not given
Outline: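 Human PPAR-α ligand-binding domain (GST-tagged), incubated with compound, europium-labelled anti-GST antibody, biotinylated CREB-binding protein co-activator and streptavidin-APC. Time-resolved FRET read with excitation at 340 nm and emission at 615 and 640 nm. EC50 taken as the mean of at least three experiments.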
Compound `CCC(C(=O)O)C1CCc2cc(OCCc3c(C)noc3C)ccc21` (stereo not drawn) has an EC50 of over 10000 nM.
In the case of `Cc1oc(-c2ccccc2)nc1CCOc1ccc2c(c1)CCC2C(CC(F)(F)F)C(=O)O` (stereo not drawn), the EC50 is reported as 5790 nM.
Work on `CC[C@H](C(=O)O)[C@@H]1CCc2cc(OCCc3nc(-c4ccc(C)cc4)oc3C)ccc21` yielded an EC50 of 78 nM.
For `Cc1oc(-c2ccccc2)nc1CCOc1ccc2c(c1)CCC2C(C(=O)O)C(=O)O` (stereo not drawn), the EC50 was over 10000 nM.
Compound `CCCC(C(=O)O)C1CCc2cc(OCCc3nc(-c4ccccc4)oc3C)ccc21` (stereo not drawn) has an EC50 of 3890 nM.
With `Cc1oc(-c2ccccc2)nc1CCOc1ccc2c(c1)CCC2C(C)(C)C(=O)O` (stereo not drawn) the EC50 was 6000 nM.
In the case of `CCC(C(=O)O)C1CCc2cc(OCCn3nc(-c4ccccc4)cc3C)ccc21` (stereo not drawn), the EC50 is reported as 232 nM.
Work on `CCC(C(=O)O)C1CCc2cc(OCCn3ncc4ccccc4c3=O)ccc21` (stereo not drawn) yielded an EC50 of over 10000 nM.
`CCC(C(=O)O)C1CCc2cc(OCCc3noc(-c4ccccc4)n3)ccc21` (stereo not drawn) gave an EC50 of 1040 nM.
Work on `COC(C(=O)O)C1CCc2cc(OCCc3nc(-c4ccccc4)oc3C)ccc21` (stereo not drawn) yielded an EC50 of 670 nM.
In the case of `CCC(C(=O)O)C1CCc2cc(OCCc3c(-c4ccccc4)noc3C)ccc21` (stereo not drawn), the EC50 is reported as over 10000 nM.
In the case of `Cc1oc(-c2ccccc2)nc1CCOc1ccc2c(c1)CCC2C(C(=O)O)c1ccccc1` (stereo not drawn), the EC50 is reported as 7260 nM.
`CCOC(=O)C(C(=O)O)C1CCc2cc(OCCc3nc(-c4ccccc4)oc3C)ccc21` (stereo not drawn) showed an EC50 of 308 nM.
With `Cc1oc(-c2ccccc2)nc1CCOc1ccc2c(c1)CCC2C(C(=O)O)C1CC1` (stereo not drawn) the EC50 was 795 nM.
`CCC(C(=O)O)C1CCc2cc(OCCc3nc(-c4ccccc4)sc3C)ccc21` (stereo not drawn) gave an EC50 of 979 nM.
For `Cc1oc(-c2ccccc2)nc1CCOc1ccc2c(c1)CCC2C(CCCc1ccccc1)C(=O)O` (stereo not drawn), the EC50 was over 10000 nM.
With `CCC(C(=O)O)C1CCc2cc(OCCc3nc(-c4ccccc4)oc3C)ccc21` (stereo not drawn) the EC50 was 141 nM.
`CCOC(C(=O)O)C1CCc2cc(OCCc3nc(-c4ccccc4)oc3C)ccc21` (stereo not drawn) gave an EC50 of 500 nM.
Compound `CCC(C(=O)O)C1CCc2cc(OCCc3nc(-c4ccc(F)cc4)oc3C)ccc21` (stereo in doubt) has an EC50 of 37 nM.
`CCC(C(=O)O)C1CCc2cc(OCCc3nc(-c4ccc(Cl)c(Cl)c4)oc3C)ccc21` (stereo in doubt) showed an EC50 of 29 nM.
With `CCC(C(=O)O)C1CCc2cc(OCCc3nc(-c4ccc(F)cc4)oc3C)ccc21` (stereo in doubt; 54) the EC50 was 137 nM.
`CCC(C(=O)O)C1CCc2cc(OCCc3nc(-c4ccc(Cl)c(Cl)c4)oc3C)ccc21` (stereo in doubt; 66) showed an EC50 of 91 nM.

Tested on: Mus musculus
Experiment: Decrease in serum triglyceride level in male hApoA1 mice administered at 30 mg/kg
Type: functional
Design: scale not given: the % may be the effect or the level left
Conditions: not given
Outline: (§1)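 Male hApoA1 transgenic mice, n = 16 per group, had ad lib water and chow. They were dosed by oral gavage once daily for eight days in 0.5% methylcellulose vehicle, with vehicle controls. Serum lipid changes are compared with vehicle.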
For `CC[C@H](C(=O)O)[C@@H]1CCc2cc(OCCc3nc(-c4ccc(C)cc4)oc3C)ccc21`, the Activity was 60%.

Tested on: Mus musculus
Experiment: Decrease in blood glucose level in male db/db mice administered at 10 mg/kg, po
Type: functional
Design: scale not given: the % may be the effect or the level left
Conditions: not given
Outline: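 Given by oral gavage once daily for 14 days in 0.5% methylcellulose vehicle, with vehicle-dosed controls. After the last dose the mice were euthanized and blood was collected for glucose measurement. The decrease is expressed relative to vehicle.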
For `CC[C@H](C(=O)O)[C@@H]1CCc2cc(OCCc3nc(-c4ccc(C)cc4)oc3C)ccc21`, the Activity was 45%.

Tested on: Mus musculus
Experiment: Decrease in serum triglyceride level in male hApoA1 mice administered at 10 mg/kg
Type: functional
Design: scale not given: the % may be the effect or the level left
Conditions: not given
Outline: as §1
For `CC[C@H](C(=O)O)[C@@H]1CCc2cc(OCCc3nc(-c4ccc(C)cc4)oc3C)ccc21`, the Activity was 45%.

Tested on: not listed separately
Experiment: Cmax in male hApoA1 transgenic mice administered at 3 mg/kg, po
Type: ADME, organism-based
Design: dose 3 mg/kg, route oral
Conditions: mouse, in vivo
Compound `CC[C@H](C(=O)O)[C@@H]1CCc2cc(OCCc3nc(-c4ccc(C)cc4)oc3C)ccc21` has a Cmax of 2550 ng/mL.

Molecular target: T2, Peroxisome proliferator-activated receptor gamma (Homo sapiens, UniProt P37231)
T2 sequence (P37231 whole entry): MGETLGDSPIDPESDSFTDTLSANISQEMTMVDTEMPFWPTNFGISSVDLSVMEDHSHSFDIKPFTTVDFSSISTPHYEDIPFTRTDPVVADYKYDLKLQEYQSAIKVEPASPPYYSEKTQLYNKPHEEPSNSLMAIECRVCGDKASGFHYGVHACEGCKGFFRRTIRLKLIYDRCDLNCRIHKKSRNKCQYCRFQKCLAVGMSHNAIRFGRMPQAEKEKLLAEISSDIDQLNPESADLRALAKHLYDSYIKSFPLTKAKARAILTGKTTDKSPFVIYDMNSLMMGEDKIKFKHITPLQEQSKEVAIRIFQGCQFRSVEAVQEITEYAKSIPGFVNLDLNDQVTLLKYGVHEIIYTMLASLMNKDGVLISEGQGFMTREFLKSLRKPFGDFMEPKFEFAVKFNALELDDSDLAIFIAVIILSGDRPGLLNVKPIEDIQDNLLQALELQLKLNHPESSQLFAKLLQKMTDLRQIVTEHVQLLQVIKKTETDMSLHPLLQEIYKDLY
Experiment: Activity against PPAR gamma in human by FRET assay
Conditions: not given
Compound `CCC(C(=O)O)C1CCc2cc(OCCc3c(C)noc3C)ccc21` (stereo not drawn) has an EC50 of over 10000 nM.
Work on `Cc1oc(-c2ccccc2)nc1CCOc1ccc2c(c1)CCC2C(CC(F)(F)F)C(=O)O` (stereo not drawn) yielded an EC50 of 177 nM.
`CC[C@H](C(=O)O)[C@@H]1CCc2cc(OCCc3nc(-c4ccc(C)cc4)oc3C)ccc21` gave an EC50 of 30 nM.
`Cc1oc(-c2ccccc2)nc1CCOc1ccc2c(c1)CCC2C(C(=O)O)C(=O)O` (stereo not drawn) showed an EC50 of 1860 nM.
Work on `CCCC(C(=O)O)C1CCc2cc(OCCc3nc(-c4ccccc4)oc3C)ccc21` (stereo not drawn) yielded an EC50 of 52 nM.
Work on `Cc1oc(-c2ccccc2)nc1CCOc1ccc2c(c1)CCC2C(C)(C)C(=O)O` (stereo not drawn) yielded an EC50 of 5640 nM.
For `CCC(C(=O)O)C1CCc2cc(OCCn3nc(-c4ccccc4)cc3C)ccc21` (stereo not drawn), the EC50 was 196 nM.
Work on `CCC(C(=O)O)C1CCc2cc(OCCn3ncc4ccccc4c3=O)ccc21` (stereo not drawn) yielded an EC50 of over 10000 nM.
`CCC(C(=O)O)C1CCc2cc(OCCc3noc(-c4ccccc4)n3)ccc21` (stereo not drawn) showed an EC50 of over 10000 nM.
Work on `COC(C(=O)O)C1CCc2cc(OCCc3nc(-c4ccccc4)oc3C)ccc21` (stereo not drawn) yielded an EC50 of 45 nM.
`CCC(C(=O)O)C1CCc2cc(OCCc3c(-c4ccccc4)noc3C)ccc21` (stereo not drawn) showed an EC50 of over 10000 nM.
In the case of `Cc1oc(-c2ccccc2)nc1CCOc1ccc2c(c1)CCC2C(C(=O)O)c1ccccc1` (stereo not drawn), the EC50 is reported as 9560 nM.
With `CCOC(=O)C(C(=O)O)C1CCc2cc(OCCc3nc(-c4ccccc4)oc3C)ccc21` (stereo not drawn) the EC50 was 68 nM.
For `Cc1oc(-c2ccccc2)nc1CCOc1ccc2c(c1)CCC2C(C(=O)O)C1CC1` (stereo not drawn), the EC50 was 160 nM.
Compound `CCC(C(=O)O)C1CCc2cc(OCCc3nc(-c4ccccc4)sc3C)ccc21` (stereo not drawn) has an EC50 of 85 nM.
With `Cc1oc(-c2ccccc2)nc1CCOc1ccc2c(c1)CCC2C(CCCc1ccccc1)C(=O)O` (stereo not drawn) the EC50 was 3180 nM.
Work on `CCC(C(=O)O)C1CCc2cc(OCCc3nc(-c4ccccc4)oc3C)ccc21` (stereo not drawn) yielded an EC50 of 42 nM.
`CCOC(C(=O)O)C1CCc2cc(OCCc3nc(-c4ccccc4)oc3C)ccc21` (stereo not drawn) showed an EC50 of 12 nM.
For `CCC(C(=O)O)C1CCc2cc(OCCc3nc(-c4ccc(F)cc4)oc3C)ccc21` (stereo in doubt), the EC50 was 154 nM.
Work on `CCC(C(=O)O)C1CCc2cc(OCCc3nc(-c4ccc(Cl)c(Cl)c4)oc3C)ccc21` (stereo in doubt) yielded an EC50 of 131 nM.
`CCC(C(=O)O)C1CCc2cc(OCCc3nc(-c4ccc(F)cc4)oc3C)ccc21` (stereo in doubt; 54) showed an EC50 of 59 nM.
In the case of `CCC(C(=O)O)C1CCc2cc(OCCc3nc(-c4ccc(Cl)c(Cl)c4)oc3C)ccc21` (stereo in doubt; 66), the EC50 is reported as 94 nM.

Tested on: not listed separately
Experiment: AUC in male hApoA1 transgenic mice administered at 3 mg/kg, po
Type: ADME, organism-based
Design: dose 3 mg/kg, route oral
Conditions: mouse, plasma
Work on `CC[C@H](C(=O)O)[C@@H]1CCc2cc(OCCc3nc(-c4ccc(C)cc4)oc3C)ccc21` yielded an AUC of 8060 ng·h/mL.

Tested on: Mus musculus
Experiment: Increase in serum HDL in male hApoA1 mice administered at 10 mg/kg, po
Type: functional
Conditions: not given
Outline: as §1
Compound `CC[C@H](C(=O)O)[C@@H]1CCc2cc(OCCc3nc(-c4ccc(C)cc4)oc3C)ccc21` has an Activity of 15%.

Tested on: not listed separately
Experiment: Cmax in male db/db mice administered at 3 mg/kg, po
Type: ADME, organism-based
Design: dose 3 mg/kg, route oral
Conditions: mouse, in vivo
`CC[C@H](C(=O)O)[C@@H]1CCc2cc(OCCc3nc(-c4ccc(C)cc4)oc3C)ccc21` gave a Cmax of 2980 ng/mL.

Tested on: Mus musculus
Experiment: Increase in serum HDL in male hApoA1 mice administered at 30 mg/kg, po
Type: functional
Conditions: not given
Outline: as §1
For `CC[C@H](C(=O)O)[C@@H]1CCc2cc(OCCc3nc(-c4ccc(C)cc4)oc3C)ccc21`, the Activity was 30%.
